Measurements from ChEMBL document CHEMBL5154915 (J Med Chem, 2022).
Calls of active or inactive are those of the source. The calls are words filed in the database; no cut-off is given here.

Tests used:
[1] = Acute toxicity in po dosed Albino Swiss CD-1 mouse assessed as lethal dose after 24 hrs; type: organism-based; conditions: in vivo
Outline: (§1)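 Male Albino Swiss CD-1 mice received compound in saline. Intravenous doses were 100, 200, 250, 275 and 300 mg/kg (1–4 mice per group). Oral doses were 100, 200, 400, 600 and 800 mg/kg (4 per group). Vehicle-only controls were included.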

Cavia porcellus [2] = species: Cavia porcellus; experiment: Activation of SERCA2a activity in guinea pig heart sarcoplasmic reticulum microsomal fraction assessed as increase in SERCA2a-Ca2+ affinity by measuring Kd of calcium at 100 nM preincubated for 5 mins followed by addition of 32-P-ATP measured after 15 mins relative to control; type: subcellular; conditions: time 20.0 min
Outline: (§2)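 Cardiac SR microsomes were prepared from healthy guinea pig hearts and contain SERCA2a plus PLN. Compounds were tested at 10 and 100 nM. KdCa and Vmax were derived by curve fitting. N = 4–11; one-way RM ANOVA with Tukey or paired t-test.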

Cavia porcellus [3] = species: Cavia porcellus; experiment: Activation of SERCA2a activity in guinea pig heart sarcoplasmic reticulum microsomal fraction assessed as increase in SERCA2a-Ca2+ affinity by measuring Kd of calcium at 10 to 100 nM preincubated for 5 mins followed by addition of 32-P-ATP measured after 15 mins; type: subcellular; conditions: filed as activator, dose 10-100 nM, time 20.0 min
Outline: as §2, with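 “nM. ATPase was measured as 32P-ATP release at 37 °C, taking the cyclopiazonic acid (10 μM)-sensitive part, across Ca2+ 100–1500 nM.” for “nM.”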

Na+/K+ ATPase alpha 1 = Na+/K+ ATPase alpha 1 (Canis lupus familiaris, UniProt P50997); experiment: Inhibition of Beagle dog kidney NA+/K+ ATPase alpha 1 by measuring 32P-ATP hydrolysis at 0.0001 M preincubated for 10 mins followed by addition of 32P-ATP measured after 15 mins; type: toxicity; conditions: dog kidney Na+/K+ ATPase alpha 1, probe 32P-ATP, time 25 min
Outline: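 Na+/K+ ATPase-α1 was purified from dog kidney (specific activity 14 μmol/min/mg protein). Compounds were tested from 10–9 to 10–4 M. Activity is the ouabain (1 mM)-sensitive part of total 32P-ATP release at 37 °C. N = 2.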

Cavia porcellus [4] = species: Cavia porcellus; experiment: Activation of SERCA1 activity in guinea pig skeletal muscle microsome from hind leg assessed as increase in SERCA1-Ca2+ affinity by measuring reversal of PLN (1-12)-induced shift in dissociation of calcium; type: microsomes; conditions: filed as activator, dose 30-1000 nM, DDE = dose-dependent effect
Cavia porcellus [5] = species: Cavia porcellus; experiment: Activation of SERCA1 activity in guinea pig skeletal muscle microsome from hind leg assessed as increase in SERCA1-Ca2+ affinity by measuring Kd of calcium at 30 to 1000 nM preincubated for 5 mins followed by addition of 32-P-ATP measured after 15 mins in presence of PLN (1-12) relative to control; type: microsomes; conditions: dose 30-1000 nM, time 20.0 min
[6] = Acute toxicity in iv dosed Albino Swiss CD-1 mouse assessed as lethal dose after 24 hrs; type: organism-based; conditions: in vivo; outline: as §1
[7] = Acute toxicity in Albino Swiss CD-1 mouse assessed as gasping at 100 to 800 mg/kg, po or 100 to 300 mg/kg, iv after 24 hrs; type: organism-based; conditions: in vivo, dose 100-800 mg/kg; outline: as §1
Rattus norvegicus [8] = experiment: Hemodynamic activity in STZ-induced diabetic cardiomyopathy Sprague-Dawley rat model assessed as transmitral doppler flow index by measuring shortening in DT wave at 0.2 mg/kg/min, iv for 15 to 30 mins measured after 10 mins of treatment by tissue doppler imaging method; type: functional, organism-based; conditions: time lower […], time upper 40.0 min
Outline: (§3)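 Male Sprague Dawley rats (150–175 g) were made diabetic with STZ 50 mg/kg i.v. in citrate buffer; fasting glycaemia >290 mg/dL at 1 week qualified. They were studied 8 weeks after STZ under urethane 1.25 g/kg i.p. Transthoracic echo with pulsed Doppler and TDI was taken before, at 15 and 30 min during i.v. infusion at 0.2 mg/kg/min, and 10 min after stopping. N = 13; one-way RM ANOVA.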

Rattus norvegicus [9] = experiment: Hemodynamic activity in STZ-induced diabetic cardiomyopathy Sprague-Dawley rat model assessed as effect on left ventricular end-systolic diameter at 0.2 mg/kg/min, iv for 15 to 30 mins measured after 10 mins of treatment by tissue doppler imaging method; type: functional, organism-based; conditions: time lower […], time upper 40.0 min; outline: as §3
[10] = Acute toxicity in Albino Swiss CD-1 mouse assessed as convulsions at 100 to 800 mg/kg, po or 100 to 300 mg/kg, iv after 24 hrs; type: organism-based; conditions: in vivo, dose 100-800 mg/kg; outline: as §1
Rattus norvegicus [11] = experiment: Hemodynamic activity in STZ-induced diabetic cardiomyopathy Sprague-Dawley rat model assessed as effect on systolic TDI velocity at 0.2 mg/kg/min, iv for 15 to 30 mins measured after 10 mins of treatment by tissue doppler imaging method; type: functional, organism-based; conditions: time lower […], time upper 40.0 min; outline: as §3
Rattus norvegicus [12] = experiment: Hemodynamic activity in STZ-induced diabetic cardiomyopathy Sprague-Dawley rat model assessed as transmitral doppler flow index by measuring increase in telediastolic TDI relaxation velocity at 0.2 mg/kg/min, iv for 15 to 30 mins measured after 10 mins of treatment by tissue doppler imaging method; type: functional, organism-based; conditions: time lower […], time upper 40.0 min; outline: as §3
Rattus norvegicus [13] = experiment: Hemodynamic activity in STZ-induced diabetic cardiomyopathy Sprague-Dawley rat model assessed as effect on heart rate at 0.2 mg/kg/min, iv for 15 to 30 mins measured after 10 mins of treatment by tissue doppler imaging method; type: functional, organism-based; conditions: time lower […], time upper 40.0 min; outline: as §3
Rattus norvegicus [14] = experiment: Hemodynamic activity in STZ-induced diabetic cardiomyopathy Sprague-Dawley rat model assessed as transmitral doppler flow index by measuring increase in protodiastolic TDI relaxation velocity at 0.2 mg/kg/min, iv for 15 to 30 mins measured after 10 mins of treatment by tissue doppler imaging method; type: functional, organism-based; conditions: time lower […], time upper 40.0 min; outline: as §3
Rattus norvegicus [15] = experiment: Hemodynamic activity in STZ-induced diabetic cardiomyopathy Sprague-Dawley rat model assessed as effect on systolic index by measuring fractional shortening at 0.2 mg/kg/min, iv for 15 to 30 mins measured after 10 mins of treatment by tissue doppler imaging method; type: functional, organism-based; conditions: time lower […], time upper 40.0 min; outline: as §3
[16] = Inhibition of NA+/K+ ATPase activity in STZ-induced diabetic rat left ventricular myocytes assessed as inhibition of NA+/K+ ATPase current at 20 to 100 uM for 30 min; type: toxicity, cell-based; conditions: ventricular myocyte, 0.5 h, dose 20-100 µM
[17] = Acute toxicity in Albino Swiss CD-1 mouse assessed as prostration at 100 to 800 mg/kg, po or 100 to 300 mg/kg, iv after 24 hrs; type: organism-based; conditions: in vivo, dose 100-800 mg/kg; outline: as §1
Rattus norvegicus [18] = experiment: Hemodynamic activity in STZ-induced diabetic cardiomyopathy Sprague-Dawley rat model assessed as transmitral doppler flow index by measuring increasing in E and A waves at 0.2 mg/kg/min, iv for 15 to 30 mins measured after 10 mins of treatment by tissue doppler imaging method; type: functional, organism-based; conditions: time lower […], time upper 40.0 min; outline: as §3
Rattus norvegicus [19] = experiment: Hemodynamic activity in STZ-induced diabetic cardiomyopathy Sprague-Dawley rat model assessed as increased cardiac output at 0.2 mg/kg/min, iv for 15 to 30 mins measured after 10 mins of treatment by tissue doppler imaging method; type: functional, organism-based; conditions: time lower […], time upper 40.0 min; outline: as §3

`C[C@]12CCC(=NOCCN)C[C@@H]1C(=O)C[C@@H]1[C@@H]2CC[C@]2(C)C(=O)CC[C@@H]12` (mixture of isomers) gave an LD50 at 24 h [1] of 200 mg/kg.

With `C[C@]12CC[C@H](CCCCCC(=O)O)C[C@@H]1[C@@H](O)C[C@@H]1[C@@H]2CC[C@]2(C)C(=O)CC[C@@H]12` the Activity (Cavia porcellus [2]) was -26% and the Activity (Cavia porcellus [3]) was “Active”.

Compound `C[C@]12CC[C@H](CC(=O)O)C[C@@H]1[C@H](O)C[C@@H]1[C@@H]2CC[C@]2(C)C(=O)CC[C@@H]12` has an inhibition at […], 100 µM (Na+/K+ ATPase alpha 1) of -55%.

For `CCOC(=O)CCC[C@H]1CC[C@@]2(C)[C@H](C1)[C@@H](O)C[C@@H]1[C@@H]2CC[C@]2(C)C(=O)CC[C@@H]12`, the Activity (Cavia porcellus [2]) was -26% and the Activity (Cavia porcellus [3]) was “Active”.

With `C[C@]12CC[C@H](CCCC(=O)O)C[C@@H]1[C@H](O)C[C@@H]1[C@@H]2CC[C@]2(C)C(=O)CC[C@@H]12` the Activity (Cavia porcellus [3]) was “Active”.

For `C[C@]12CC/C(=C\CCC(=O)O)C[C@@H]1[C@H](O)C[C@@H]1[C@@H]2CC[C@]2(C)C(=O)CC[C@@H]12`, the inhibition at […], 100 µM (Na+/K+ ATPase alpha 1) was -62%.

With `C[C@]12CC[C@H](CC(=O)O)C[C@@H]1[C@@H](O)C[C@@H]1[C@@H]2CC[C@]2(C)C(=O)CC[C@@H]12` the Activity (Cavia porcellus [2]) was -26%, the Activity (Cavia porcellus [4]) was “Dde” and the Activity (Cavia porcellus [5]) was 23%. The Activity (Cavia porcellus [3]) was “Active”.

`C[C@]12CC/C(=N\OCC(=O)O)C[C@@H]1[C@H](O)C[C@@H]1[C@@H]2CC[C@]2(C)C(=O)CC[C@@H]12` showed an LD50 at 24 h [6] greater than 250 mg/kg.

In the case of `C[C@]12CC[C@H](CCCC(=O)O)C[C@@H]1[C@@H](O)C[C@@H]1[C@@H]2CC[C@]2(C)C(=O)CC[C@@H]12`, the Activity [7] is reported as “Non-Toxic”, the Activity (Rattus norvegicus [8]) is reported as “Active” and the Activity (Rattus norvegicus [9]) is reported as “Active”. The Activity [10] was “Non-Toxic”, the Activity (Cavia porcellus [4]) was “Dde” and the Activity (Cavia porcellus [5]) was 23%. The Activity (Rattus norvegicus [11]) was “Active”, the Activity (Rattus norvegicus [12]) was “Active” and the Activity (Rattus norvegicus [13]) was “Active”. The Activity (Rattus norvegicus [14]) was “Active”, the Activity (Cavia porcellus [3]) was “Active” and the Activity (Rattus norvegicus [15]) was “Active”. For the same compound, the “inhibition (INH)” value [16] was “Active”, the Activity [17] was “Non-Toxic” and the Activity (Rattus norvegicus [18]) was “Active”. For the same compound, the Activity (Rattus norvegicus [19]) was “Active”.

In the case of `CCOC(=O)C[C@H]1CC[C@@]2(C)[C@H](C1)[C@@H](O)C[C@@H]1[C@@H]2CC[C@]2(C)C(=O)CC[C@@H]12`, the Activity (Cavia porcellus [3]) is reported as “Active”.

For `CCOC(=O)CCCCC[C@H]1CC[C@@]2(C)[C@H](C1)[C@@H](O)C[C@@H]1[C@@H]2CC[C@]2(C)C(=O)CC[C@@H]12`, the Activity (Cavia porcellus [2]) was -26% and the Activity (Cavia porcellus [3]) was “Active”.

In the case of `C[C@]12CC/C(=C\CCC(=O)O)C[C@@H]1[C@@H](O)C[C@@H]1[C@@H]2CC[C@]2(C)C(=O)CC[C@@H]12`, the Activity (Cavia porcellus [2]) is reported as -26% and the Activity (Cavia porcellus [3]) is reported as “Active”.
